Test results as given in ChEMBL document CHEMBL1795234, “Practical synthesis, anticonvulsant, and antimicrobial activity of N-allyl and N-propargyl di(indolyl)indolin-2-ones” (2011).

Assays:
Format in all cases: functional
Escherichia coli = test: Antibacterial activity against Escherichia coli K12 at 20 ug/ml after 24 hrs by cup plate method; details: K-12, 24 h, read-out: IZ
Procedure, shortened: (§1)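 Cup-plate (well diffusion) on Mueller-Hinton agar; compounds at 20 µg/mL in methanol, 20 µL per well; one well with 20 µL methanol as solvent control; Amikacin standard run alike. Held in refrigerator 1 h for diffusion, then incubated 24 h at 37 °C; zone of inhibition around cup measured.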

Mus musculus [1] = test: Anticonvulsant activity against maximum electric shock-induced seizure in Swiss albino mouse assessed as time spent in tonic clonus phase at 20 mg/kg, ip administered 30 mins before seizure induction by electroconvulsiometer analysis; details: route intraperitoneal
Procedure, shortened: (§2)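 Inbred Swiss albino mice, both sexes, 25–30 g, 7-day adaptation, groups of 5, each used once, tested 10:00–16:00. Compound suspended in 0.5% Tween 80, 20 mg/kg ip 30 min before maximal electroshock; vehicle control group and ip phenytoin 20 mg/kg standard. Seconds spent in flexion, extensor and clonus phases recorded, mean ± SEM.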

Mus musculus [2] = test: Anticonvulsant activity against maximum electric shock-induced seizure in Swiss albino mouse assessed as time spent in tonic flexion phase at 20 mg/kg, ip administered 30 mins before seizure induction by electroconvulsiometer analysis; details: route intraperitoneal; procedure, shortened: as §2
Mus musculus [3] = test: Anticonvulsant activity against maximum electric shock-induced seizure in Swiss albino mouse assessed as time spent in tonic extensor phase at 20 mg/kg, ip administered 30 mins before seizure induction by electroconvulsiometer analysis; details: route intraperitoneal; procedure, shortened: as §2
Staphylococcus aureus = test: Antibacterial activity against methicillin-sensitive Staphylococcus aureus 22 at 20 ug/ml after 24 hrs by cup plate method; details: Staphylococcus aureus, 22, 24 h; read-out: IZ; procedure, shortened: as §1
Candida albicans = test: Antifungal activity against Candida albicans ATCC 10231 at 20 ug/ml after 24 hrs by cup plate method; details: ATCC 10231, 24 h, read-out: IZ
Procedure, shortened: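 C. albicans spores inoculated into lukewarm Sabouraud dextrose agar (pH 5.4, autoclaved 121 °C 15 min) and poured; cups filled with compound at 20 µg/mL, methanol solvent control, Ketoconazole standard. Kept refrigerated 1 h for diffusion, then incubated 24 h at 28 °C; zone of inhibition read.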

SMILES	zone of inhibition at 20 µg/mL (Escherichia coli)	Time (Mus musculus [1])	Time (Mus musculus [2])	Time (Mus musculus [3])	zone of inhibition at 20 µg/mL (Staphylococcus aureus)	zone of inhibition at 20 µg/mL (Candida albicans)
C=CCn1cc(C2(c3cn(CC=C)c4ccccc34)C(=O)Nc3ccccc32)c2ccccc21	12 mm	3.6 s	5.8 s	48 s	12 mm	11 mm
C=CCn1cc(C2(c3cn(CC=C)c4ccccc34)C(=O)Nc3ccc([N+](=O)[O-])cc32)c2ccccc21	10 mm	3.4 s	4.8 s	39.2 s	10 mm	15 mm
C=CCn1cc(C2(c3cn(CC=C)c4ccc(OC)cc34)C(=O)Nc3ccccc32)c2cc(OC)ccc21	10 mm	3.2 s	4.8 s	31.8 s	12 mm	14 mm
C=CCn1cc(C2(c3cn(CC=C)c4ccc(OC)cc34)C(=O)Nc3ccc(Cl)cc32)c2cc(OC)ccc21	11 mm	3.4 s	5.8 s	31.6 s	10 mm	10 mm
C=CCn1cc(C2(c3cn(CC=C)c4ccc(OC)cc34)C(=O)Nc3ccc(Br)cc32)c2cc(OC)ccc21	14 mm	3.4 s	4.8 s	39.2 s	15 mm	14 mm
C=CCn1cc(C2(c3cn(CC=C)c4ccc(OC)cc34)C(=O)N(CC(=O)OCC)c3ccccc32)c2cc(OC)ccc21	14 mm	3.4 s	4.8 s	31.6 s	12 mm	10 mm
O=C1Nc2ccccc2C1(c1cn(C/C=C/c2ccccc2)c2ccccc12)c1cn(C/C=C/c2ccccc2)c2ccccc12	14 mm	3.6 s	4.8 s	39.6 s	10 mm	13 mm
CC(C)=CCn1cc(C2(c3cn(CC=C(C)C)c4ccc(Br)cc34)C(=O)Nc3ccccc32)c2cc(Br)ccc21	12 mm	3.4 s	4.8 s	39.6 s	14 mm	12 mm
C#CCN1C(=O)C(c2cn(CC=C(C)C)c3ccc(Br)cc23)(c2cn(CC=C(C)C)c3ccc(Br)cc23)c2ccccc21	15 mm	2.8 s	5.4 s	31.6 s	15 mm	10 mm
C#CCn1cc(C2(c3cn(CC#C)c4ccccc34)C(=O)Nc3ccccc32)c2ccccc21	10 mm	3.2 s	4.8 s	39.2 s	11 mm	12 mm
C#CCn1cc(C2(c3cn(CC#C)c4ccccc34)C(=O)N(Cc3ccccc3)c3ccccc32)c2ccccc21	17 mm	3.2 s	4.8 s	39.2 s	15 mm	13 mm
C#CCN1C(=O)C(c2cn(CC#C)c3ccccc23)(c2cn(CC#C)c3ccccc23)c2ccccc21	10 mm	3.6 s	5.4 s	31.8 s	10 mm	12 mm
C#CCn1c(C)c(C2(c3c(C)n(CC#C)c4ccccc34)C(=O)Nc3ccccc32)c2ccccc21	15 mm	2.8 s	5.4 s	31.6 s	15 mm	15 mm
NCC[C@H](O)C(=O)N[C@@H]1C[C@H](N)[C@@H](O[C@H]2O[C@H](CN)[C@@H](O)[C@H](O)[C@H]2O)[C@H](O)[C@H]1O[C@H]1O[C@H](CO)[C@@H](O)[C@H](N)[C@H]1O [AMIKACIN]	18 mm				17 mm	
CC(=O)N1CCN(c2ccc(OCC3COC(Cn4ccnc4)(c4ccc(Cl)cc4Cl)O3)cc2)CC1 (centres undefined) [KETOCONAZOLE]						16 mm
O=C1NC(=O)C(c2ccccc2)(c2ccccc2)N1 [PHENYTOIN]		3.4 s	5.6 s	43 s		
